Data on 15 compounds can be found in PubChem BioAssay.

Broadly, the viability is a read-out of living cells in per cent, often relative to untreated cells. Usually inhibition stands for the change of the read-out against control, counted positive when it falls.

The source made the active and inactive calls.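 Rule for the calls, unless noted: active = viability at or below 30% in both replicate assays; inconclusive = viability at or below 30% in just one of the two assays; inactive = the rest.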

Assay [1] in a line: reducers of endogenous Her2 protein level, primary screen, SKBR3 breast tumor cells, AlphaScreen, ATP viability (AID 461;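 active = Her2 level under about 52% in both replicate screens, with viability over 70% of control, limit read from the data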;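 for Her2 level: lower value means less Her2 protein in the cells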;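 for viability: percent of carrier control wells set as 100% viability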). As to conditions: 18-24 h, measured here: SKBR3 viability, ATP luminescence, at 10 µM. Background: In Alpha technology, singlet oxygen from a donor bead excites a nearby acceptor bead.
Assay [2] deals with Receptor tyrosine-protein kinase erbB-2 (Homo sapiens) (UniProt P04626). The assay is described as above. To be noted: 18-24 h, at 10 µM, stronger effect = lower value.
Sequence of Receptor tyrosine-protein kinase erbB-2 (Homo sapiens) (P04626 whole entry, looked up): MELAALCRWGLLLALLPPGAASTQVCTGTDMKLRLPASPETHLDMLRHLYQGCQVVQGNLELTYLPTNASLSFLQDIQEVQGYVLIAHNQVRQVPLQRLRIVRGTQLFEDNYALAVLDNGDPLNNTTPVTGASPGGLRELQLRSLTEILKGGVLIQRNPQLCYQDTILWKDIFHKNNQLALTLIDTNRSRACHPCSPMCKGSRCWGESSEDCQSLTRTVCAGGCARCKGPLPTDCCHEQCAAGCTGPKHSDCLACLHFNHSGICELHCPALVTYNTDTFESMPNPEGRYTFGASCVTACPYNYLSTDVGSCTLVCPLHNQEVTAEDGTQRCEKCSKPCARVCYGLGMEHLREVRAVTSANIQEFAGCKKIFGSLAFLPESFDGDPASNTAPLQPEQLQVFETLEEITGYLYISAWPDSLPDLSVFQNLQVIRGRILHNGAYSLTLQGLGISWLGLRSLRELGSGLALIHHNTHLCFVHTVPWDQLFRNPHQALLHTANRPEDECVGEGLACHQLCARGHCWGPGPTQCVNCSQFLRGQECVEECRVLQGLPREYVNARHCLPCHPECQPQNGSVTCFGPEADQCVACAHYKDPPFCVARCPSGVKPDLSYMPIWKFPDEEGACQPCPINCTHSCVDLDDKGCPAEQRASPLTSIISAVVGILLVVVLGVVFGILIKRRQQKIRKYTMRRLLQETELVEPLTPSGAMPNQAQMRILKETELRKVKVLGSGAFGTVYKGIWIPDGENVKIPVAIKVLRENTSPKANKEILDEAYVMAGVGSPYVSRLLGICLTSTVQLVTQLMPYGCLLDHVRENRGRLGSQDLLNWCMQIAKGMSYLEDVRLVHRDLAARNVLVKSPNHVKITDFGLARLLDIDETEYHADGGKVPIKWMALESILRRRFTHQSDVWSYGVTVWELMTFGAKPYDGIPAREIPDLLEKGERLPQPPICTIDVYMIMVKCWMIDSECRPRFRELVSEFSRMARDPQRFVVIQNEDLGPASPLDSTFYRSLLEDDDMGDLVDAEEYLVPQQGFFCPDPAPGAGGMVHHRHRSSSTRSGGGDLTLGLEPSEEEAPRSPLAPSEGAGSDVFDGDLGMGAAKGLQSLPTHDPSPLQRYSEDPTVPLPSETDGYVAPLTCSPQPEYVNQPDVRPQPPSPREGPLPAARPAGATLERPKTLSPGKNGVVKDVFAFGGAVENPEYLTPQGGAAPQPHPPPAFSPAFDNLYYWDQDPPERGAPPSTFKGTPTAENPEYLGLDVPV
A short description of assay [3]: SK-BR-3 cell growth inhibitors, pilot screen, 24 h, human (AID 572;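 active = viability at or below 10% of carrier control in both of two separate runs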;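 note: compound exposure lasted between 18 and 24 h rather than exactly 24 h; 100% = carrier-treated control wells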). To be noted: SK-BR-3 viability, CellTiter-Glo luminescence, at 10 µM, stronger effect = lower value. (Cellular ATP, detected with luciferase, serves as a proxy for viable cell number.)
Assay [4] can be described thus: HUVEC growth inhibition – cell-based, human, primary screen (AID 575).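 Note: 100% = median of untreated cell wells with 0.1% DMSO on each plate.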 To be noted: HUVEC proliferation, CellTiter-Glo luminescence, 72 h; at 10 µM; stronger effect = lower value. An outline of the steps: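 Material: primary human umbilical vein endothelial cells / Schedule: 72 h exposure, 37 °C, 5% CO2, 30 min RT equilibration / Signal: ATP-based CellTiter-Glo luminescent read / Read-out basis: percent of median DMSO-control luminescence / Control set: 32 DMSO-only cell-control wells (high), 32 MePR drug-control wells (low) per plate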

Assay [5] can be described thus: growth inhibitors of H69AR lung tumor, primary screen, human, duplicate replicates (AID 580;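 active = viability at or under a set limit in both replicates, limit being median viability minus 3 SD, cut at about 48% in these data, passing the limit was not always enough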;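 note: 100% = mean luminescence of untreated wells and 0% = no signal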). As to conditions: H69AR lung tumor cells viability, ATP luminescence, 72 h; at 10 µM; stronger effect = lower value.
Assay [6] is described as follows: reversal of MRP1-mediated doxorubicin resistance, pilot screen, H69AR cells, doxorubicin co-treatment (AID 601;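 active = viability loss from added drug above about 55%, and viability with drug at most 40%, in both replicates, limit read from the data, passing the limit was not always enough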). As to conditions: CellTiter-Glo, 72 h, at 10 µM; for differential viability (reversal): stronger effect = higher value.
The nature of assay [7]: 384-well plate pilot, post-Golgi transport modulator project, inhibition of yeast transport mutant growth (AID 636; in the data active = inhibition above about 31%). To be noted: absorbance 615 nm, about 18 h, stronger effect = higher value.
Assay [8] can be described thus: growth suppression of yeast trafficking mutant, preliminary HTS, modulators of trafficking downstream of Golgi apparatus project, 1536-format plate, OD 615 nm (AID 637; in the data active = inhibition above about 30%). To be noted: yeast transport mutant growth, absorbance 615 nm, 18 h; stronger effect = higher value.
[9] abbreviates: H69AR cells + 2 uM doxorubicin, measured here: viability with 2 uM doxorubicin, stronger effect = lower value.
Setting [10] is: H69AR cells, compound alone cytotoxicity.

On to `CCc1nnc2n1N=C(c1ccc(-c3ccc(Cl)cc3Cl)o1)CS2`, for which the viability in assay [1] is 99.5%; in assay [3], 99.5% (inactive); in assay [4], 110% (inactive); in assay [5], 108% (inactive); in assay [6] (setting [9]), 84.4%; in assay [6] (setting [10]), 108%. The Her2 level in assay [2] is 81.5% (inactive). Besides, the differential viability (reversal) in assay [6] (H69AR cells + 2 uM doxorubicin) was 23.9% (inactive). The results for the inhibition in assay [7] and in assay [8] were -2.99% (inactive) and -3.17% (inactive), respectively.

For the compound `CCOC(=O)c1cccc(NC(=O)c2ccco2)c1`, the viability was 95.5% in assay [1]; 95.5% (inactive) in assay [3]; 114% (inactive) in assay [4]; 91.9% (inactive) in assay [5]; 88.1% in assay [6] (setting [9]); 91.9% in assay [6] (setting [10]). The Her2 level in assay [2] is 92.5% (inactive). Further, the differential viability (reversal) in assay [6] (H69AR cells + 2 uM doxorubicin) was 3.72% (inactive). Also, the inhibition is -0.77% (inactive) in assay [7] and -1.17% (inactive) in assay [8].

In the case of `CCOC(=O)CSC1=C(C#N)C(=O)NC2(CCCCC2)S1`, the viability is 108% in assay [1]; 108% (inactive) in assay [3]; 100% (inactive) in assay [4]; 108% (inactive) in assay [5]; 95.9% in assay [6] (setting [9]); 108% in assay [6] (setting [10]). Besides, the Her2 level in assay [2] is 106% (inactive). Further, in assay [6] (H69AR cells + 2 uM doxorubicin), the differential viability (reversal) is 12.1% (inactive). The figures for the inhibition in assay [7] and in assay [8] were -6.16% (inactive) and -5.24% (inactive), respectively.

`Cc1ccc(NC(=O)C2CC=CCC2C(=O)N2CCCCC2)cc1` (stereo not given): the viability in assay [1] was 71%; in assay [3] it was 71% (inactive); in assay [4], 95.7% (inactive); in assay [5], 95.7% (inactive); in assay [6] (setting [9]), 83.2%; in assay [6] (setting [10]) it was 95.7%. In assay [2], the Her2 level was 76.5% (inactive). In assay [6] (H69AR cells + 2 uM doxorubicin), the differential viability (reversal) is 12.5% (inactive). The inhibition in assay [7] is -5.54% (inactive); in assay [8], -1.31% (inactive).

Consider `Cc1cc2cc(CN(CC3CCCO3)C(=O)c3cnccn3)c(=O)[nH]c2cc1C` (stereo not given), for which the viability is 75% in assay [1]; 75% (inactive) in assay [3]; 89.9% (inactive) in assay [4]; 92.3% (inactive) in assay [5]; 86.3% in assay [6] (setting [9]); 92.3% in assay [6] (setting [10]). In addition, the Her2 level in assay [2] is 130% (inactive). Also, in assay [6] (H69AR cells + 2 uM doxorubicin), the differential viability (reversal) was 6.07% (inactive). The results for the inhibition in assay [7] and in assay [8] were -0.8% (inactive) and -4.59% (inactive), respectively.

As for `COc1cc(C)c(N)cc1C(C)C`, the viability in assay [1] is 103%; in assay [3], 103% (inactive); in assay [4], 89.2% (inactive); in assay [5], 94.1% (inactive); in assay [6] (setting [9]) it was 92.8%; in assay [6] (setting [10]), 94.1%. Moreover, the Her2 level in assay [2] is 91% (inactive). Moreover, the differential viability (reversal) in assay [6] (H69AR cells + 2 uM doxorubicin) was 1.33% (inactive). Moreover, the inhibition is -2.93% (inactive) in assay [7] and -0.82% (inactive) in assay [8].

Turning to `O=C(NC1CCCC1)c1ccc(S(=O)(=O)N2CCCC2)cc1`, the viability was 107% in assay [1]; 107% (inactive) in assay [3]; 103% (inactive) in assay [4]; 87.6% (inactive) in assay [5]; 95% in assay [6] (setting [9]); 87.6% in assay [6] (setting [10]). Moreover, the Her2 level in assay [2] was 120% (inactive). Besides, in assay [6] (H69AR cells + 2 uM doxorubicin), the differential viability (reversal) was -7.37% (inactive). The values for the inhibition in assay [7] and in assay [8] were -1.08% (inactive) and 0.83% (inactive), respectively.

On to `CCS(=O)(=O)N1CCCC(C(=O)NCc2cccc(OC)c2)C1` (stereo not given), for which the viability in assay [1] was 106%; in assay [3], 106% (inactive); in assay [4], 98.1% (inactive); in assay [5], 96.6% (inactive); in assay [6] (setting [9]), 102%; in assay [6] (setting [10]) it was 96.6%. For the same compound, the Her2 level in assay [2] is 108% (inactive). Besides, the differential viability (reversal) in assay [6] (H69AR cells + 2 uM doxorubicin) was -4.98% (inactive). Also, the inhibition in assay [7] was -5.2% (inactive); in assay [8] it was 5.41% (inactive).

As for `CCOC(=O)c1c(C)n(C)c2ccc(OC)c(NC(=O)CCN3CCSCC3)c12`, the viability in assay [1] was 122%; in assay [3] it was 122% (inactive); in assay [4], 96.7% (inactive); in assay [5], 83.5% (inactive); in assay [6] (setting [9]), 85.1%; in assay [6] (setting [10]), 83.5%. In addition, in assay [2], the Her2 level is 91.5% (inactive). The differential viability (reversal) in assay [6] (H69AR cells + 2 uM doxorubicin) was -1.65% (inactive). The values for the inhibition in assay [7] and in assay [8] were -2.89% (inactive) and -2.74% (inactive), respectively.

With `COc1ccc(OC)c(NC(=O)CCN2CCC(C)CC2)c1`, the viability in assay [1] was 112%; in assay [3], 112% (inactive); in assay [4], 78.3% (inactive); in assay [5], 92.4% (inactive); in assay [6] (setting [9]), 93.1%; in assay [6] (setting [10]), 92.4%. For the same compound, the Her2 level in assay [2] is 120% (inactive). Besides, the differential viability (reversal) in assay [6] (H69AR cells + 2 uM doxorubicin) was -0.63% (inactive). For the same compound, the inhibition in assay [7] was 4.86% (inactive); in assay [8], 22.4% (inactive).

Regarding `CC(=O)NC(Cc1ccccc1)C(=O)NC1CCN(C(=O)c2cnccn2)CC1` (stereo not given), the viability in assay [1] was 122%; in assay [3], 122% (inactive); in assay [4], 104% (inactive); in assay [5], 96.2% (inactive); in assay [6] (setting [9]), 95%; in assay [6] (setting [10]), 96.2%. Moreover, the Her2 level in assay [2] is 88% (inactive). In addition, in assay [6] (H69AR cells + 2 uM doxorubicin), the differential viability (reversal) was 1.21% (inactive). The inhibition in assay [7] is -4.86% (inactive); in assay [8], 8.52% (inactive).

For `COc1ccc(N(CC(=O)N2c3ccccc3CC2C)S(=O)(=O)c2c(C)noc2C)cc1` (stereo not given), the viability in assay [1] was 88.5%; in assay [3], 88.5% (inactive); in assay [4] it was 70.3% (inactive); in assay [5], 83% (inactive); in assay [6] (setting [9]), 99.9%; in assay [6] (setting [10]), 83%. For the same compound, the Her2 level in assay [2] was 88.5% (inactive). Besides, the differential viability (reversal) in assay [6] (H69AR cells + 2 uM doxorubicin) is -16.9% (inactive). Also, the inhibition in assay [7] was -4.53% (inactive); in assay [8] it was 1.97% (inactive).

`CCCN1CCC(NC(=O)Nc2ccc(OC)c(OC)c2)CC1`: the viability was 124% in assay [1]; 124% (inactive) in assay [3]; 111% (inactive) in assay [4]; 90.7% (inactive) in assay [5]; 86.1% in assay [6] (setting [9]); 90.7% in assay [6] (setting [10]). In assay [2], the Her2 level was 96.5% (inactive). Also, the differential viability (reversal) in assay [6] (H69AR cells + 2 uM doxorubicin) was 4.61% (inactive). Further, the results for the inhibition in assay [7] and in assay [8] were -1.69% (inactive) and -2.33% (inactive), respectively.

With `COc1ccc(-c2cc(C(F)(F)F)nc(SCC(=O)NCc3ccco3)n2)cc1OC`, the viability in assay [1] was 96.5%; in assay [3], 96.5% (inactive); in assay [4] it was 68.1% (inactive); in assay [5], 55.2% (inactive); in assay [6] (setting [9]), 80.9%; in assay [6] (setting [10]) it was 55.2%. Besides, the Her2 level in assay [2] was 84% (inactive). Further, in assay [6] (H69AR cells + 2 uM doxorubicin), the differential viability (reversal) is -25.6% (inactive). Besides, the inhibition was -0.66% (inactive) in assay [7] and -0.32% (inactive) in assay [8].

As to `CNC(=O)CC(C(=O)O)c1ccc(OCC(C)C)cc1` (stereo not given), the viability is 90.5% in assay [1]; 90.5% (inactive) in assay [3]; 84.4% (inactive) in assay [4]; 93.9% (inactive) in assay [5]; 89.2% in assay [6] (setting [9]); 93.9% in assay [6] (setting [10]). The Her2 level in assay [2] is 102% (inactive). In assay [6] (H69AR cells + 2 uM doxorubicin), the differential viability (reversal) was 4.75% (inactive). Moreover, the inhibition in assay [7] was -2.11% (inactive); in assay [8], 9.84% (inactive).
